From PubChem
V1R ag counter: agonists of human V1a receptor, primary screen, counter-screen for OXTR agonist project, fluorescence, CHO-V1R cells; activation, % at 3 µM; Fluo-8 calcium fluorescence, agonist mode; 0% DMSO, 100% 3 nM vasopressin; 320,000 compounds, 0.25% hits; AID 2797, 2010;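 active = activation above the mean activation of all tested compounds plus 3 SD, per screening run, cut at about 20% in these data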;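 also: signal is peak over basal fluorescence ratio across a 100 second FLIPR read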
Target sequence (P37288 whole entry, looked up): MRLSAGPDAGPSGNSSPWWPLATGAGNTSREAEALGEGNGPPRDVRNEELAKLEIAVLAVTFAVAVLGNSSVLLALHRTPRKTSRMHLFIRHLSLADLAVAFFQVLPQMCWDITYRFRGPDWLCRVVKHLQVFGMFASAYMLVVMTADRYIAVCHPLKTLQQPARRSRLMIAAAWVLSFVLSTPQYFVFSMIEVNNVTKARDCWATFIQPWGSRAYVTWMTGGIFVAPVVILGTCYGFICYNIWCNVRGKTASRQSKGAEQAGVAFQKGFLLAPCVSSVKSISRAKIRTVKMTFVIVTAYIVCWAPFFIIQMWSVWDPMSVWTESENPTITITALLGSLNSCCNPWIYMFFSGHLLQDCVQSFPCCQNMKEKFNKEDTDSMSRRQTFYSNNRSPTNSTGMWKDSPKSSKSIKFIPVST
TAAR1 ag: human TAAR1 agonists, primary screen, Fluo-8 calcium fluorescence, CHO RD-HGA16 cells; Trace amine-associated receptor 1 (Homo sapiens), Q96RJ0; vehicle wells 0%, saturating PEA agonist 100%; activation, % at 3 µM; 360,000 compounds, 0.99% hits; AID 624467, 2012;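 active = activation above the mean activation of all test compounds in the run plus 3 SD, cut at about 38% in these data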
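Assay system – CHO-derived RD-HGA16 cells with stable Gα16 and human TAAR1 · Compound dosing – one-point dosing at 3 µM (nominal) · Incubation – 17-24 h seeding, 75 min 37 °C dye, 30 min RT · Measured by – kinetic Fluo-8 calcium fluorescence · Control set – DMSO vehicle as 0%, PEA at EC100 as 100% · Repeats – single well for each compound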
OXTR potentiate: human OXTR potentiators, primary screen, fluorescence, CHO-OTR cells, Fluo-8 calcium. Oxytocin receptor (Homo sapiens), P30559. Fluo-8 calcium fluorescence, potentiator mode; 0% = oxytocin EC15, 100% = EC100. activation, % at 3 µM. 320,000 compounds, 0.061% hits;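 active = activation above that plate's cutoff, the mean activation of tested compounds plus 3 SD, cut at about 6.6% in these data, passing the limit was not always enough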
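Assay system: CHO cell line stably expressing human OTR. Reagent: EC15 oxytocin agonist. Dosing: single dose, 3.0 µM nominal final compound concentration. Timing: compound 6 min at room temperature before oxytocin, 100 s read. Signal: kinetic Fluo-8 calcium fluorescence. Controls: oxytocin EC15 low and EC100 high.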
TAAR1 antagonist: human TAAR1 antagonists, primary screen, Fluo-8 calcium fluorescence, CHO RD-HGA16 cells | 360,000 compounds, 1.5% hits | antagonist | inhibition, % at 3 µM;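 active = inhibition above a per-plate cutoff, the mean inhibition of test compounds on that plate plus 3 SD, cut at about 49% in these data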
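Assay system: CHO-derived RD-HGA16 cells stably expressing human TAAR1 plus Gα16. Timing: 140 s kinetic read after compound, 140 s after agonist. Technique: kinetic Fluo-8 calcium fluorescence measurement. Measure: % inhibition of agonist calcium response.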
OXTR ag: human OXTR agonists, primary screen, fluorescence, CHO-OTR cells, Fluo-8 calcium. 320,000 compounds, 0.32% hits. activation, % at 3 µM. Fluo-8 calcium fluorescence; normalized: DMSO 0%, oxytocin 100%;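 active = activation above the mean of all tested compounds plus 3 SD, cutoff set per screening run, cut at about 20% in these data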;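 also: peak over basal fluorescence ratio from a 100 s FLIPR kinetic read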
TAAR1 ag confirm: human TAAR1 agonists, retest of hits, confirmation, Fluo-8 calcium fluorescence, CHO RD-HGA16 cells; activation, % at 3 µM; 2,400 compounds, 82% hits; AID 651783, 2012; scaled: DMSO 0%, maximal phenethylamine 100%; shares compounds with TAAR1 ag;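 active = activation above a cutoff set at the run's mean compound activation plus 3 SD, cut at about 39% in these data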
Ga16 nonsel ag: nonselective calcium mobilization agonists, CHO-Ga16 cells, counter-screen for hTAAR1 agonist project, cell-based, fluorescence, CHO-Ga16 parental line; activation, % at 3 µM; shares compounds with TAAR1 ag; 2,400 compounds, 50% hits; Fluo-8 calcium fluorescence; normalized to maximal ATP response, DMSO zero;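 active = activation above the run cutoff, the mean activation over all tested wells plus 3 SD, cut at about 12% in these data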
TAAR1 desens: TAAR1 desensitization by agonist hits, confirmation, counter-screen for TAAR1 agonist project, cell-based, fluorescence, tachyphylaxis; shares compounds with TAAR1 ag; CHO RD-HGA16 hTAAR1, Fluo-8 calcium, beta-PEA response inhibition; inhibition, % at 3 µM; 2,400 compounds, 46% hits; AID 651951, 2012;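 active = inhibition above the run cutoff, the mean inhibition of all test compounds plus 3 SD, cut at about 49% in these data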;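 also: beta-PEA stimulus applied at its EC80; loss of beta-PEA calcium signal after compound pretreatment read as receptor desensitization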
Ga16 nonsel ant: inhibition of ATP-evoked calcium response in CHO-Ga16 cells, counter-screen for TAAR1 agonist project, cell-based, fluorescence; shares compounds with TAAR1 ag; CHO-Ga16 ATP-induced calcium, Fluo-8 fluorescence; inhibition, % at 3 µM; 2,400 compounds, 39% hits; AID 651952, 2012;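 active = inhibition above the plate's mean compound inhibition plus 3 SD, computed per plate, cut at about 22% in these data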
Hits are given with their value. Sampled rows, rich in hits. Any-hit rate of the full collection: about 2.3%.

For CCN(CC)c1ccc(C(=C2C=CC(=[N+](CC)CC)C=C2)c2ccc(N(CC)CC)cc2)cc1 the results were TAAR1 ag 50, TAAR1 antagonist 95, TAAR1 ag confirm 68, Ga16 nonsel ag 45, TAAR1 desens 92 and Ga16 nonsel ant 84.
Screening Cc1ccc(SCc2cc(=O)n3[nH]c(C)nc3n2)cc1 returned V1R ag counter inactive, TAAR1 ag inactive, OXTR potentiate inactive, TAAR1 antagonist inactive and OXTR ag inactive.
COC(=O)[C@@]1(Cc2ccc(F)cc2)[C@H]2c3cc(C(=O)N4CCCC4)n(CCc4ccccn4)c3C[C@H]2CN1C(=O)c1ccccc1 was read as V1R ag counter inactive, TAAR1 ag 88, OXTR potentiate inactive, TAAR1 antagonist inactive, OXTR ag inactive, TAAR1 ag confirm 53, Ga16 nonsel ag 14, TAAR1 desens inactive and Ga16 nonsel ant inactive.
Screening COc1ccc(NC(=O)N(C)C[C@@H]2OCc3ccccc3-c3c(n(C)c4ccccc34)C(=O)N([C@H](C)CO)C[C@H]2C)c(OC)c1 returned TAAR1 ag inactive and TAAR1 antagonist inactive.
Screening CCOC(=O)c1c(C)[nH]c(C(=O)/C(C#N)=C/c2ccc(OC)c(OC)c2)c1C returned V1R ag counter inactive, TAAR1 ag inactive, OXTR potentiate inactive, TAAR1 antagonist inactive and OXTR ag inactive.
For O=C(N/N=C/c1cccc(O)c1)N/N=C/c1cccc(O)c1 the results were V1R ag counter inactive, TAAR1 ag 46.4, OXTR potentiate inactive, TAAR1 antagonist inactive, OXTR ag inactive, TAAR1 ag confirm 81.0, Ga16 nonsel ag inactive, TAAR1 desens inactive and Ga16 nonsel ant inactive.
Screening Cc1[nH]c(C)c(S(=O)(=O)NCCc2ccccc2)c1C(=O)N1CCCCC1 returned V1R ag counter inactive, TAAR1 ag 53, OXTR potentiate inactive, TAAR1 antagonist inactive, OXTR ag inactive, TAAR1 ag confirm inactive, Ga16 nonsel ag inactive, TAAR1 desens inactive and Ga16 nonsel ant inactive.
Screening C=CCN=C1NC(c2ccccc2)C(C(=O)OC)=C(C)N1Cc1cccc(C(F)(F)F)c1 (configuration not stated) returned TAAR1 ag 116, TAAR1 antagonist 87, TAAR1 ag confirm 92, Ga16 nonsel ag 61, TAAR1 desens 81 and Ga16 nonsel ant 67.
Screening CC(C)(C)OC(=O)C[C@@H]1C/C=C\C[C@@H](CC(=O)N[C@@H](CO)Cc2ccccc2)C(=O)N2CCC[C@@H]2COC1=O returned V1R ag counter inactive, TAAR1 ag inactive, OXTR potentiate inactive, TAAR1 antagonist inactive and OXTR ag inactive.
`Cc1ccc(C2NC(=O)c3[nH]nc(-c4ccccc4)c32)cc1` (configuration not stated) gave TAAR1 ag inactive and TAAR1 antagonist inactive.
CCCC[C@@H]1CC2=C(C(=O)OC(C)(C)O2)[C@@H](c2ccc(F)cc2)O1 was read as TAAR1 ag inactive and TAAR1 antagonist inactive.
Screening CC(O)(c1ccc(F)c(F)c1)c1nc(/C=C/c2ccc(C(F)(F)F)cc2)cs1 (configuration not stated) returned TAAR1 ag inactive and TAAR1 antagonist inactive.
`NS(=O)(=O)c1ccc(CCNC(=O)c2cc(-c3ccccc3)nc3ccccc23)cc1` gave V1R ag counter inactive, TAAR1 ag inactive, OXTR potentiate inactive, TAAR1 antagonist inactive and OXTR ag inactive.
